According to publication PMC10165662 (Bioorganic & medicinal chemistry letters, 2023):
Entries after “also recorded” stand apart in the source; their conditions may differ. Peptide text beside a SMILES is read from it. * marks the point of attachment. AMC = Cc1cc(=O)oc2cc(N*)ccc12

Target: 20S proteasome (sCP), β5 subunit (Homo sapiens, UniProt P28074)
Type: biochemical
Conditions: Figures 2C and 4B
How it was run: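 Purified human constitutive 20S proteasome (5 nM) incubated with LLVY-conjugated test substrate (10 μM in aminocoumarin time course) up to 4 h at 37 °C. Free LLVY [M+H] EIC quantified by single-quadrupole LC-MS against a purified LLVY standard curve (20–1250 pmol; LOQ 20 pmol), giving % cleaved. Reference fluorogenic substrates included each replicate; triplicates; one-way ANOVA.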

Compound: Cc1cc(=O)oc2cc(NC(=O)[C@H](Cc3ccc(O)cc3)NC(=O)[C@@H](NC(=O)[C@H](CC(C)C)NC(=O)[C@@H](N)CC(C)C)C(C)C)ccc12 [LLVY-AMC] (H-LLVY-{AMC})
- Rate of hydrolysis by the sCP in time-dependent MS analysis (in words): hydrolyzed by the sCP faster than TAS-1; also recorded: faster rate than the molecule with 6-aminocoumarin
